According to ChEMBL document CHEMBL1144911, “Synthesis and biological evaluation of 5-substituted derivatives of the potent antiherpes agent (north)-methanocarbathymine” (J Med Chem, 2003):

Tests used:
HFF [1] = assay: Cytotoxic concentration for 50% inhibition of cell growth of HSV-2 infected HFF cells determined by VPR assay; assay type: functional; details: Homo sapiens
Method in brief: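 Run in virus-infected HFF cells within the plaque reduction assay set-up. […] The value was converted from μg/mL to μM.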

HFF [2] = assay: Inhibitory concentration for HSV-2 plaque reduction (VPR) by 50% in HFF cells; assay type: functional, cell-based; details: Homo sapiens
Homo sapiens [3] = species on record: Homo sapiens; assay: Inhibitory concentration required to reduce HSV-2 induced cytopathogenic effect in human skin fibroblast; assay type: functional, organism-based
Human alphaherpesvirus 2 = assay: Inhibitory concentration required to reduce HSV-2 induced cytopathogenic effect (CPE) by 50 % in HFF cells; assay type: functional, organism-based; details: Human alphaherpesvirus 2, HFF
Human alphaherpesvirus 1 [4] = assay: Inhibitory concentration required to reduce HSV-1 induced cytopathogenic effect (CPE) by 50 % in HFF cells; assay type: functional, organism-based, herpes simplex virus; details: Human alphaherpesvirus 1, HFF
HFF [5] = assay: Cytotoxic concentration for 50% inhibition of cell growth of HSV-1 infected HFF cells determined by CPE assay; assay type: functional; details: Homo sapiens
Homo sapiens [6] = species on record: Homo sapiens; assay: Inhibitory concentration required to reduce HSV-1 induced virus plaque reduction (VPR) in human skin fibroblast; assay type: functional, organism-based
HFF [7] = assay: Cytotoxic concentration for 50% inhibition of cell growth of HSV-1 infected HFF cells determined by VPR assay; assay type: functional; details: Homo sapiens
Homo sapiens [8] = species on record: Homo sapiens; assay: Cytotoxic concentration that produces 50% growth inhibition of human skin fibroblast infected with HSV-1; assay type: functional
[9] = Inhibition constant against HSV-1 TK; assay type: functional, herpes simplex virus
HFF [10] = assay: Cytotoxic concentration for 50% inhibition of cell growth of HSV-2 infected HFF cells determined by CPE assay; assay type: functional; details: Homo sapiens
Homo sapiens [11] = species on record: Homo sapiens; assay: Inhibitory concentration required to reduce HSV-2 induced virus plaque reduction (VPR) in human skin fibroblast; assay type: functional, organism-based
HFF [12] = assay: Inhibitory concentration for HSV-1 plaque reduction (VPR) by 50% in HFF cells; assay type: functional, cell-based; details: Homo sapiens
Homo sapiens [13] = species on record: Homo sapiens; assay: (§1) Inhibitory concentration required to reduce HSV-1 induced cytopathogenic effect (CPE) in human skin fibroblast; assay type: functional, organism-based
Homo sapiens [14] = species on record: Homo sapiens; assay: Cytotoxic concentration that produces 50% growth inhibition of human skin fibroblast in VPR assay; assay type: functional
[15] = Cytotoxic concentration against non transfected osteosarcoma cells non transfected (MG-63-hTK1); assay type: functional
Method in brief: (§2)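 Osteosarcoma lines (143B-TK⁻ with 0.1 mg/mL 5-BrdU selection; MG-63-hTK1; 143B-TK⁺-HSV1-WT with HAT) grown in MEM/10% FCS. Seeded at 2 × 10³ (143B lines) or 1.5 × 10³ (MG-63) cells/well, exposed to five concentrations over 0.5–500 μM for 4.5 days at 37 °C/5% CO₂. XTT added for 9 h, A450 (ref 750 nm) read against untreated wells. Three independent series in triplicate.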

[16] = Cytotoxic concentration against HSV-1 TK- transfected osteosarcoma cells; assay type: functional; details: Human alphaherpesvirus 1; method in brief: as §2
[17] = Inhibitory activity against HSV-1-TK transfected osteosarcoma cells; assay type: functional; method in brief: as §2
[18] = Cytotoxic concentration against HSV-1 TK-transfected osteosarcoma cells; assay type: functional; details: Human alphaherpesvirus 1; method in brief: as §2
[19] = biological target: T1, Thymidine kinase, cytosolic (Homo sapiens) (UniProt P04183); details: herpes simplex virus
T1 sequence (whole entry): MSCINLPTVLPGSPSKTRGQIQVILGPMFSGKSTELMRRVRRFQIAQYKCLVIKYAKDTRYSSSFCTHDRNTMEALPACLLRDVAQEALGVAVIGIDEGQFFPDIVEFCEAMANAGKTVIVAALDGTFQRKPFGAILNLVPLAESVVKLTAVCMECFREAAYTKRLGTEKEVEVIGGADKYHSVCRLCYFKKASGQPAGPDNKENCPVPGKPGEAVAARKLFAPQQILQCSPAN

Human alphaherpesvirus 1 [20] = assay: as §1; assay type: functional, organism-based, herpes simplex virus
HFF [21] = assay: Concentration for HSV-2 plaque reduction (VPR) by 50% in HFF cells; assay type: functional, cell-based; details: Homo sapiens
HFF [22] = assay: Concentration for HSV-1 plaque reduction (VPR) by 50% in HFF cells; assay type: functional, cell-based; details: Homo sapiens
Human alphaherpesvirus 3 [23] = assay: Effective concentration against TK- Varicella-Zoster Virus (VZV) 07/1 strain; assay type: functional, organism-based
Human alphaherpesvirus 3 [24] = assay: Antiviral activity against OKA strain of thymidine kinase positive(TK+) Varicella-Zoster Virus (VZV); assay type: functional, organism-based
Human alphaherpesvirus 3 [25] = assay: Minimum cytotoxic concentration that causes alterations of VZV infected Osteosarcoma cell morphology; assay type: functional
Human alphaherpesvirus 3 [26] = assay: Effective concentration against TK+ Varicella-Zoster Virus (VZV) OKA strain; assay type: functional, organism-based
[27] = Cytotoxic concentration that produces 50% inhibition of cell growth.; assay type: functional
Human alphaherpesvirus 3 [28] = assay: Effective concentration against TK+ Varicella-Zoster Virus (VZV)YS strain; assay type: functional, organism-based
Human alphaherpesvirus 3 [29] = assay: Cytotoxic concentration that causes growth inhibition of VZV infected Osteosarcoma cells; assay type: functional
Human alphaherpesvirus 3 [30] = assay: Antiviral activity against YS/R strain of thymidine kinase negative(TK-) Varicella-Zoster Virus (VZV); assay type: functional, organism-based
[31] = Minimum cytotoxic concentration that causes microscopically detectable alterations of cell morphology; assay type: functional
Human alphaherpesvirus 3 [32] = assay: Antiviral activity against YS strain of thymidine kinase positive(TK+) Varicella-Zoster Virus (VZV); assay type: functional, organism-based
Human alphaherpesvirus 3 [33] = assay: Antiviral activity against 07/1 strain of thymidine kinase negative (TK-) Varicella-Zoster Virus (VZV); assay type: functional, organism-based
Human alphaherpesvirus 3 [34] = assay: Effective concentration against TK- Varicella-Zoster Virus (VZV) YS/R strain; assay type: functional, organism-based

In the case of `Cc1cn([C@H]2C[C@H](O)[C@]3(CO)C[C@H]23)c(=O)[nH]c1=O` [(NORTH)-METHANOCARBATHYMIDINE], the CC50 (HFF [1]) is reported as > 79000 nM, the EC50 (HFF [2]) is reported as 470 nM and the EC50 (Homo sapiens [3]) is reported as 350 nM. For the same molecule, the EC50 (Human alphaherpesvirus 2) was 350 nM, the EC50 (Human alphaherpesvirus 1 [4]) was 120 nM and the CC50 (HFF [5]) was > 396000 nM. For the same molecule, the EC50 (Homo sapiens [6]) was 40 nM, the CC50 (HFF [7]) was > 79000 nM and the CC50 (Homo sapiens [8]) was > 396000 nM. The Ki [9] was 16100 nM, the CC50 (HFF [10]) was > 396000 nM and the EC50 (Homo sapiens [11]) was 470 nM. For the same molecule, the EC50 (HFF [12]) was 40 nM, the EC50 (Homo sapiens [13]) was 120 nM and the CC50 (Homo sapiens [14]) was > 79000 nM.

Work on `Nc1nc2c(ncn2COC(CO)CO)c(=O)[nH]1` [GANCICLOVIR] yielded a CC50 [15] of 300000 nM, a CC50 [16] of 200000 nM and a CC50 [17] of 75000 nM. It also gave a CC50 [18] of 75000 nM and a k cat [19] of 0.1 s⁻¹.

`Nc1nc2c(ncn2COCCO)c(=O)[nH]1` [ACYCLOVIR] gave an EC50 (Homo sapiens [3]) of 10200 nM, an EC50 (Human alphaherpesvirus 2) of 10200 nM and an EC50 (Human alphaherpesvirus 1 [4]) of 2220 nM. It also gave an EC50 (Homo sapiens [6]) of 1100 nM, an EC50 (Human alphaherpesvirus 1 [20]) of 2220 nM and an EC50 (HFF [21]) of 1680 nM. It also gave an EC50 (Homo sapiens [11]) of 1680 nM and an EC50 (HFF [22]) of 1100 nM.

With `O=c1[nH]c(=O)n([C@H]2C[C@H](O)[C@@H](CO)O2)cc1/C=C/Br` [BRIVUDINE] the EC50 (Human alphaherpesvirus 3 [23]) was > 150000 nM, the EC50 (Human alphaherpesvirus 3 [24]) was 5 nM and the MCC (Human alphaherpesvirus 3 [25]) was > 150 µM. For the same molecule, the EC50 (Human alphaherpesvirus 3 [26]) was 5 nM, the CC50 [27] was > 400000 nM and the EC50 (Human alphaherpesvirus 3 [28]) was 8 nM. For the same molecule, the CC50 (Human alphaherpesvirus 3 [29]) was > 400000 nM, the EC50 (Human alphaherpesvirus 3 [30]) was > 150000 nM and the MCC [31] was > 150 µM. The EC50 (Human alphaherpesvirus 3 [32]) was 8 nM, the EC50 (Human alphaherpesvirus 3 [33]) was > 150000 nM and the EC50 (Human alphaherpesvirus 3 [34]) was > 150000 nM.
